Common to all, as to type: functional
Assay [1] has as its system Streptococcus pneumoniae. Kind of assay: Antibacterial activity against erythromycin-resistant Streptococcus pneumoniae B1 by standard dilution assay. The method in brief: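 Readout is minimal inhibitory concentration (MIC). Erythromycin resistance in this strain is erm-encoded. It was tested within a six-strain Gram-positive panel alongside clarithromycin and azithromycin references.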

The next assay concerns Staphylococcus aureus. As to the kind of experiment: Antibacterial activity against erythromycin-susceptible Staphylococcus aureus ATCC 25923 by standard dilution assay.
In a further assay the test system is Streptococcus pyogenes. As to the kind of experiment: Antibacterial activity against erythromycin-susceptible Streptococcus pyogenes by standard dilution assay.
The subject of assay [2] is Streptococcus pneumoniae. Kind of assay: Antibacterial activity against erythromycin-resistant Streptococcus pneumoniae AB11 by standard dilution assay. The procedure, abridged: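 Readout is minimal inhibitory concentration (MIC). The strain carries both erm- and mef-encoded erythromycin resistance. It was tested within a six-strain Gram-positive panel alongside clarithromycin and azithromycin references.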

For assay [3], the system named is Streptococcus pneumoniae. As to the kind of experiment: Antibacterial activity against erythromycin-susceptible Streptococcus pneumoniae ATCC 49619 by standard dilution assay. The procedure, abridged:
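MIC read-out, determined against a panel of six Gram-positive strains: three erythromycin-susceptible and three erythromycin-resistant S. pneumoniae (erm, mef, or erm plus mef). Clarithromycin and azithromycin were run alongside as reference macrolides.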

The subject of assay [4] is Streptococcus pneumoniae. As to the kind of experiment: Antibacterial activity against erythromycin-resistant Streptococcus pneumoniae A22072 by standard dilution assay. The procedure, abridged:
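Readout is minimal inhibitory concentration (MIC). The strain carries mef-encoded erythromycin resistance. It was tested within a six-strain Gram-positive panel alongside clarithromycin and azithromycin references.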

What is called MIC is the least concentration at which growth counts as inhibited. Low readings indicate inhibition by little substance, high ones a need for much substance.

Converted amounts (≈) assume the structure as drawn.

`CC[C@H]1OC(=O)[C@H](C)[C@@H](O[C@H]2C[C@@](C)(OC)[C@@H](O)[C@H](C)O2)[C@H](C)[C@@H](O[C@@H]2O[C@H](C)C[C@H](N(C)C)[C@H]2O)[C@](C)(O)C[C@@H](C)CN(C)[C@H](C)[C@@H](O)[C@]1(C)O` [AZITHROMYCIN]: the MIC is 128 µg/mL (≈ 171 µM) in the assay with Streptococcus pneumoniae [1]; 0.25 µg/mL (≈ 0.334 µM) in the assay on Staphylococcus aureus; 0.12 µg/mL (≈ 0.16 µM) with Streptococcus pyogenes; 256 µg/mL (≈ 342 µM) in the assay on Streptococcus pneumoniae [2]; 0.03 µg/mL (≈ 0.0401 µM) in the assay on Streptococcus pneumoniae [3]; 4 µg/mL (≈ 5.34 µM) against Streptococcus pneumoniae [4].
With `CCCCNC(=O)O[C@H]1[C@H](C)[C@@H](O[C@@H]2O[C@H](C)C[C@H](N(C)C)[C@H]2O)[C@](C)(O)C[C@@H](C)CN(C)[C@H](C)[C@H]2OC(=O)O[C@]2(C)[C@@H](CC)OC(=O)[C@@H]1C`, the MIC against Streptococcus pneumoniae [1] came out at 64 µg/mL (≈ 89.4 µM); against Staphylococcus aureus, 64 µg/mL (≈ 89.4 µM); against Streptococcus pyogenes, 8 µg/mL (≈ 11.2 µM); in the assay on Streptococcus pneumoniae [2] it was 32 µg/mL (≈ 44.7 µM); in the assay with Streptococcus pneumoniae [3], 8 µg/mL (≈ 11.2 µM); with Streptococcus pneumoniae [4] it was 128 µg/mL (≈ 179 µM).
For the compound `CC[C@H]1OC(=O)[C@H](C)[C@@H](OC(=O)NCCc2ccccc2)[C@H](C)[C@@H](O[C@@H]2O[C@H](C)C[C@H](N(C)C)[C@H]2O)[C@](C)(O)C[C@@H](C)CN(C)[C@H](C)[C@H]2OC(=O)O[C@@]21C`, the MIC in the assay with Streptococcus pneumoniae [1] was 64 µg/mL (≈ 83.8 µM); in the assay with Staphylococcus aureus, 64 µg/mL (≈ 83.8 µM); against Streptococcus pyogenes it was 8 µg/mL (≈ 10.5 µM); against Streptococcus pneumoniae [2], 32 µg/mL (≈ 41.9 µM); against Streptococcus pneumoniae [3], 4 µg/mL (≈ 5.24 µM); against Streptococcus pneumoniae [4], 64 µg/mL (≈ 83.8 µM).
Turning to `CC[C@H]1OC(=O)[C@H](C)[C@@H](O)[C@H](C)[C@@H](O[C@@H]2O[C@H](C)C[C@H](N(C)C)[C@H]2OC(C)=O)[C@](C)(O)C[C@@H](C)CN(C)[C@H](C)[C@@H](O)[C@]1(C)O`, the MIC in the assay with Streptococcus pneumoniae [1] was 128 µg/mL (≈ 202 µM); with Staphylococcus aureus it was 128 µg/mL (≈ 202 µM); against Streptococcus pyogenes, 128 µg/mL (≈ 202 µM); against Streptococcus pneumoniae [2], 256 µg/mL (≈ 405 µM); in the assay on Streptococcus pneumoniae [3] it was 128 µg/mL (≈ 202 µM); in the assay with Streptococcus pneumoniae [4], 128 µg/mL (≈ 202 µM).
With `CC[C@H]1OC(=O)[C@H](C)[C@@H](OC(=O)NCc2ccc(F)cc2)[C@H](C)[C@@H](O[C@@H]2O[C@H](C)C[C@H](N(C)C)[C@H]2O)[C@](C)(O)C[C@@H](C)CN(C)[C@H](C)[C@H]2OC(=O)O[C@@]21C`, the MIC was 64 µg/mL (≈ 83.3 µM) in the assay with Streptococcus pneumoniae [1]; 64 µg/mL (≈ 83.3 µM) against Staphylococcus aureus; 16 µg/mL (≈ 20.8 µM) with Streptococcus pyogenes; 64 µg/mL (≈ 83.3 µM) with Streptococcus pneumoniae [2]; 4 µg/mL (≈ 5.21 µM) in the assay with Streptococcus pneumoniae [3]; 32 µg/mL (≈ 41.7 µM) with Streptococcus pneumoniae [4].
Turning to `CC[C@H]1OC(=O)[C@H](C)[C@@H](O[C@H]2C[C@@](C)(OC)[C@@H](O)[C@H](C)O2)[C@H](C)[C@@H](O[C@@H]2O[C@H](C)C[C@H](N(C)C)[C@H]2O)[C@](C)(OC)C[C@@H](C)C(=O)[C@H](C)[C@@H](O)[C@]1(C)O` [CLARITHROMYCIN], the MIC came to 64 µg/mL (≈ 85.6 µM) against Streptococcus pneumoniae [1]; 0.12 µg/mL (≈ 0.16 µM) in the assay with Staphylococcus aureus; 0.12 µg/mL (≈ 0.16 µM) in the assay with Streptococcus pyogenes; 128 µg/mL (≈ 171 µM) against Streptococcus pneumoniae [2]; 0.03 µg/mL (≈ 0.0401 µM) in the assay on Streptococcus pneumoniae [3]; 4 µg/mL (≈ 5.35 µM) in the assay on Streptococcus pneumoniae [4].
On to `CC[C@H]1OC(=O)[C@H](C)[C@@H](O)[C@H](C)[C@@H](O[C@@H]2O[C@H](C)C[C@H](N(C)C)[C@H]2OC(C)=O)[C@@](C)(OC)C[C@@H](C)C(=O)[C@H](C)[C@@H](O)[C@]1(C)O`, for which the MIC was 128 µg/mL (≈ 203 µM) in the assay with Streptococcus pneumoniae [1]; 128 µg/mL (≈ 203 µM) with Staphylococcus aureus; 128 µg/mL (≈ 203 µM) against Streptococcus pyogenes; 256 µg/mL (≈ 405 µM) with Streptococcus pneumoniae [2]; 128 µg/mL (≈ 203 µM) in the assay on Streptococcus pneumoniae [3]; 128 µg/mL (≈ 203 µM) against Streptococcus pneumoniae [4].
As for `CC[C@H]1OC(=O)[C@H](C)[C@@H](OC(=O)NCc2ccc(OC)cc2)[C@H](C)[C@@H](O[C@@H]2O[C@H](C)C[C@H](N(C)C)[C@H]2O)[C@](C)(O)C[C@@H](C)CN(C)[C@H](C)[C@H]2OC(=O)O[C@@]21C`, the MIC amounted to 64 µg/mL (≈ 82.1 µM) against Streptococcus pneumoniae [1]; 128 µg/mL (≈ 164 µM) against Staphylococcus aureus; 16 µg/mL (≈ 20.5 µM) against Streptococcus pyogenes; 64 µg/mL (≈ 82.1 µM) against Streptococcus pneumoniae [2]; 8 µg/mL (≈ 10.3 µM) against Streptococcus pneumoniae [3]; 128 µg/mL (≈ 164 µM) in the assay on Streptococcus pneumoniae [4].
Turning to `CC[C@H]1OC(=O)[C@H](C)[C@@H](OC(=O)NCCc2ccccc2Cl)[C@H](C)[C@@H](O[C@@H]2O[C@H](C)C[C@H](N(C)C)[C@H]2O)[C@](C)(O)C[C@@H](C)CN(C)[C@H](C)[C@H]2OC(=O)O[C@@]21C`, the minimal inhibitory concentration (MIC) against Streptococcus pneumoniae [1] turned out to be 32 µg/mL (≈ 40.1 µM); in the assay on Staphylococcus aureus it was 32 µg/mL (≈ 40.1 µM); in the assay with Streptococcus pyogenes, 8 µg/mL (≈ 10 µM); in the assay with Streptococcus pneumoniae [2], 8 µg/mL (≈ 10 µM); in the assay with Streptococcus pneumoniae [3], 4 µg/mL (≈ 5.01 µM); with Streptococcus pneumoniae [4] it was 16 µg/mL (≈ 20 µM).
As to `CC[C@H]1OC(=O)[C@H](C)[C@@H](OC(=O)NCc2ccccc2)[C@H](C)[C@@H](O[C@@H]2O[C@H](C)C[C@H](N(C)C)[C@H]2O)[C@](C)(O)C[C@@H](C)CN(C)[C@H](C)[C@H]2OC(=O)O[C@@]21C`, the MIC in the assay with Streptococcus pneumoniae [1] came out at 64 µg/mL (≈ 85.3 µM); against Staphylococcus aureus, 64 µg/mL (≈ 85.3 µM); against Streptococcus pyogenes, 32 µg/mL (≈ 42.7 µM); in the assay with Streptococcus pneumoniae [2], 64 µg/mL (≈ 85.3 µM); with Streptococcus pneumoniae [3], 16 µg/mL (≈ 21.3 µM); with Streptococcus pneumoniae [4], 128 µg/mL (≈ 171 µM).
`CCCCCNC(=O)O[C@H]1[C@H](C)[C@@H](O[C@@H]2O[C@H](C)C[C@H](N(C)C)[C@H]2O)[C@](C)(O)C[C@@H](C)CN(C)[C@H](C)[C@H]2OC(=O)O[C@]2(C)[C@@H](CC)OC(=O)[C@@H]1C`: the MIC against Streptococcus pneumoniae [1] was determined as 32 µg/mL (≈ 43.8 µM); in the assay with Staphylococcus aureus it was 64 µg/mL (≈ 87.7 µM); in the assay on Streptococcus pyogenes, 16 µg/mL (≈ 21.9 µM); against Streptococcus pneumoniae [2], 32 µg/mL (≈ 43.8 µM); in the assay on Streptococcus pneumoniae [3] it was 4 µg/mL (≈ 5.48 µM); with Streptococcus pneumoniae [4], 64 µg/mL (≈ 87.7 µM).

The record behind these values is ChEMBL document CHEMBL1154807, “Synthesis and antibacterial activity of novel 3-O-carbamoyl derivatives of clarithromycin and 11,12-cyclic carbonate azithromycin” (2010).
